Assay results reported in PubChem BioAssay.
Calls of active or inactive are those of the source.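 The calls were made as follows, unless noted: active = GFP response above 150% of the DMSO level; inconclusive = fewer than 70 events counted for a yeast strain; inactive = the rest.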

What was measured:
[1] = RPL19A-GFP modulators, yeast TOR pathway, confirmation, cell-based, S. cerevisiae, flow cytometry, cherry picks, mother/daughter gates (AID 2270;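 active = GFP response below 50% of the DMSO control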); conditions: S. cerevisiae RPL19A-GFP strain, 3 h, at 10 µM, stronger effect = lower value, 100 = same GFP as DMSO wells
[2] = LAP4-GFP expression modulators in yeast, confirmation, cell-based, cherry picks, flow cytometry, mother/daughter gates (AID 2271;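 active = GFP response above 150% of the DMSO control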;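 also: ratio of sample to DMSO plate mean so 100% equals DMSO level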); conditions: S. cerevisiae LAP4-GFP strain, 3 h, at 10 µM, stronger effect = higher value, 100 means same as DMSO control
How it was run: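 Material: Alexa Fluor 633-labelled Saccharomyces cerevisiae GFP-fusion strain, single-plex | Amount: Yeast cells seeded at OD600 of 0.2 | Buffer or medium: SC growth medium | Schedule: 3 h exposure, 30 °C | Measured by: HT flow cytometry, GFP fluorescence channel | Evaluation: % GFP response vs DMSO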

[3] = modulators of MEP2-GFP levels in yeast, confirmation, S. cerevisiae, flow cytometry GFP, cherry picks (AID 2272;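 active = GFP response above 150% of the DMSO control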;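 also: ratio of well signal to plate DMSO mean so 100% equals DMSO level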); conditions: S. cerevisiae MEP2-GFP strain, 3 h, at 10 µM, stronger effect = higher value
[4] = AGP1-GFP expression modulators, hit retest, confirmation, cell-based, flow cytometry, S. cerevisiae, cherry picks (AID 2273);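 also: median GFP channel fluorescence over the whole cell population gate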; conditions: S. cerevisiae AGP1-GFP strain, 3 h, at 10 µM
[5] = modulators of CIT2-GFP expression in yeast, confirmation, S. cerevisiae, GFP fusion, cherry picks, mother/daughter gates (AID 2274); conditions: S. cerevisiae CIT2-GFP strain, flow cytometry, 3 h, at 10 µM, stronger effect = higher value
[6] = measured here: daughter cell gate
[7] = measured here: mother cell gate
[8] = measured here: daughter cell gate response
[9] = measured here: mother cell gate response

Row | Structure (SMILES) | GFP response vs DMSO [1] | GFP response vs DMSO [1, 6] | GFP response vs DMSO [1, 7] | GFP response relative to DMSO [2] | GFP response relative to DMSO [2, 8] | GFP response relative to DMSO [2, 9] | GFP response vs DMSO [3] | GFP response, % of DMSO [4] | GFP response, % of DMSO [5] | GFP response, % of DMSO [5, 6] | GFP response, % of DMSO [5, 7]
1 | O=C(O)Cc1ccc2ccc3ccccc3c2c1 | 96.8% (inactive) | 92.8% | 97.8% | 106% (inactive) | 105% | 105% | 102% (inactive) | 96.1% (inactive) | 104% (inactive) | 99.7% | 104%
2 | O=C1c2ccccc2C(=O)c2c([N+](=O)[O-])ccc(O)c21 | 82.2% (inactive) | 91.2% | 74.2% | 122% (inactive) | 114% | 124% | 110% (inactive) | 106% (inactive) | 92.2% (inactive) | 93.7% | 82.8%
3 | CCSc1nnc(NC(=O)c2ccccn2)s1 | 101% (inactive) | 100% | 99.8% | 257% (active) | 223% | 254% | 122% (inactive) | 93.8% (inactive) | 97.8% (inactive) | 104% | 91%
4 | CC(=O)Oc1oc(-c2ccccc2)nc1C=Nc1ccc(N(C)C)cc1 | 100% (inactive) | 100% | 99.2% | 95% (inactive) | 91% | 98.3% | 95.7% (inactive) | 97% (inactive) | 92.6% (inactive) | 91.5% | 92.3%
5 | CCc1noc(C)c1C(=O)Nc1nc(-c2cc(C)ccc2C)c(C)s1 | 103% (inactive) | 103% | 103% | 95% (inactive) | 95.6% | 99.3% | 100% (inactive) | 94.1% (inactive) | 106% (inactive) | 99.7% | 107%
6 | Cn1ncc(S(=O)(=O)Cc2ccccc2)c(Cl)c1=O | 94.2% (inactive) | 90.6% | 87.7% | 316% (active) | 160% | 319% | 100% (inactive) | 79.1% (inactive) | 92.6% (inactive) | 101% | 84.3%
7 | CCOc1cc(/C=N/Nc2nc(C)cc(=O)[nH]2)ccc1O | 102% (inactive) | 102% | 100% | 89% (inactive) | 87.9% | 90.1% | 104% (inactive) | 100% (inactive) | 106% (inactive) | 106% | 103%
8 | CCN(Cc1ccccc1)S(=O)(=O)c1ccc(C(=O)Nc2nnc(C3CC3)o2)cc1 | 98% (inactive) | 97% | 98.6% | 106% (inactive) | 105% | 104% | 99.5% (inactive) | 96.9% (inactive) | 99.3% (inactive) | 100% | 96.8%
9 | C/C(=N\NC(=O)c1nonc1N)c1cccs1 | 98.2% (inactive) | 98.8% | 98.1% | 102% (inactive) | 99.3% | 100% | 99.5% (inactive) | 94.5% (inactive) | 99.3% (inactive) | 98.3% | 98%
10 | CCCc1[nH]nc2c1C(c1cccc(OC)c1)C(C#N)=C(N)O2 (stereo not drawn) | 103% (inactive) | 101% | 103% | 98.2% (inactive) | 95.9% | 97.3% | 105% (inactive) | 98.6% (inactive) | 102% (inactive) | 97.4% | 103%
11 | CC[n+]1c(/C=C/c2ccc(N(C)C)cc2)ccc2ccccc21 | 99.4% (inactive) | 96.6% | 96.5% | 105% (inactive) | 104% | 106% | 118% (inactive) | 101% (inactive) | 97.3% (inactive) | 97.4% | 96.8%
12 | NS(=O)(=O)c1ccc(Sc2ccccn2)c([N+](=O)[O-])c1 | 97.4% (inactive) | 98.6% | 98.5% | 97.9% (inactive) | 99.2% | 98.3% | 100% (inactive) | 101% (inactive) | 98.3% (inactive) | 101% | 98.5%
13 | CC(=O)c1ccc(Sc2ccccn2)c([N+](=O)[O-])c1 | 98.4% (inactive) | 99.4% | 95.8% | 99.2% (inactive) | 99.2% | 97.2% | 102% (inactive) | 93.1% (inactive) | 101% (inactive) | 103% | 99.7%
14 | Cn1c(=O)c(C(=O)Nc2ncccc2O)c(O)c2ccccc21 | 95.3% (inactive) | 93.9% | 91.8% | 100% (inactive) | 91.3% | 90.3% | 145% (inactive) | 99.8% (inactive) | 90.3% (inactive) | 90.5% | 88.2%
15 | Cc1ccc(NN2C(=O)C=C(c3ccc(Cl)cc3)C2=O)cc1 | 83.9% (inactive) | 87.1% | 74.3% | 289% (active) | 117% | 280% | 111% (inactive) | 91.3% (inactive) | 96.9% (inactive) | 91.7% | 83.1%
16 | Oc1ccccc1/C=N/c1c(-c2ccco2)nc2ccccn12 | 99.5% (inactive) | 98.1% | 100% | 93.8% (inactive) | 97.2% | 97.2% | 100% (inactive) | 102% (inactive) | 102% (inactive) | 99.7% | 102%
17 | Cn1cnc([N+](=O)[O-])c1S(=O)(=O)c1cccc(Cl)c1 | 103% (inactive) | 99.9% | 100% | 107% (inactive) | 104% | 108% | 103% (inactive) | 113% (inactive) | 118% (inactive) | 119% | 113%

Row | Structure (SMILES) | GFP response vs DMSO [1] | GFP response vs DMSO [1, 6] | GFP response vs DMSO [1, 7] | GFP response relative to DMSO [2] | GFP response relative to DMSO [2, 8] | GFP response relative to DMSO [2, 9] | GFP response vs DMSO [3] | GFP response, % of DMSO [4] | GFP response, % of DMSO [5] | GFP response, % of DMSO [5, 6] | GFP response, % of DMSO [5, 7]
18 | COc1cc(NC(=O)c2cccc([N+](=O)[O-])c2)ccc1NC(=O)c1cc2ccccc2o1 | 98% (inactive) | 99.9% | 97.8% | 94.9% (inactive) | 98.2% | 95.1% | 101% (inactive) | 100% (inactive) | 107% (inactive) | 105% | 108%
19 | O=C1Nc2ccccc2C(=O)C1(Cl)Cc1ccccc1 (stereo not drawn) | 89.6% (inactive) | 91.9% | 88.3% | 132% (inactive) | 124% | 134% | 101% (inactive) | 102% (inactive) | 94.4% (inactive) | 95.8% | 90.4%
20 | Cc1cc(C)nc(S/C=C/C(=O)c2ccccc2F)n1 | 103% (inactive) | 102% | 102% | 120% (inactive) | 119% | 123% | 107% (inactive) | 94.3% (inactive) | 95.2% (inactive) | 98.1% | 92.3%
21 | O=[N+]([O-])c1ccc(-c2cn3nc(-c4ccccc4)c(-c4ccccc4)nc3n2)cc1 | 102% (inactive) | 101% | 96.2% | 115% (inactive) | 115% | 114% | 227% (active) | 106% (inactive) | 109% (inactive) | 106% | 108%
22 | Cc1noc2ncnc(Sc3ccccc3Cl)c12 | 106% (inactive) | 104% | 105% | 112% (inactive) | 111% | 112% | 109% (inactive) | 101% (inactive) | 116% (inactive) | 113% | 114%
23 | O=C1CC(Sc2nnc(-c3ccccc3)o2)C(=O)N1c1ccccc1 (stereo not drawn) | 99.9% (inactive) | 98.7% | 100% | 106% (inactive) | 105% | 107% | 102% (inactive) | 98.7% (inactive) | 97.8% (inactive) | 99.7% | 93.4%
24 | COc1ccccc1-c1noc(-c2cc(OC)c(OC)c(OC)c2)n1 | 97.2% (inactive) | 96.4% | 96.3% | 103% (inactive) | 105% | 105% | 104% (inactive) | 99.2% (inactive) | 99.1% (inactive) | 96.5% | 98.7%
25 | CN1c2ccsc2/C(=N/Nc2ccc(F)cc2)CS1(=O)=O | 99.2% (inactive) | 99.6% | 99% | 134% (inactive) | 130% | 134% | 114% (inactive) | 103% (inactive) | 109% (inactive) | 108% | 109%
26 | CCc1nnc(N2C(=O)c3cccc4cccc(c34)C2=O)s1 | 94.5% (inactive) | 95% | 93.3% | 94.1% (inactive) | 92.9% | 94.4% | 108% (inactive) | 98.8% (inactive) | 100% (inactive) | 101% | 99.3%
27 | CC(Oc1ccc(Cl)cc1Cl)C(=O)NC1=NN(c2ccccc2)C(=O)C1 (stereo not drawn) | 95.8% (inactive) | 98.9% | 96.4% | 101% (inactive) | 101% | 98.3% | 98.3% (inactive) | 102% (inactive) | 98.3% (inactive) | 99.1% | 97.3%
28 | COc1ccccc1NC(=O)Cn1nnc(-c2ccccc2NC(=O)c2ccco2)n1 | 95.9% (inactive) | 96.1% | 96.6% | 85.4% (inactive) | 87.9% | 89% | 100% (inactive) | 95.4% (inactive) | 99.1% (inactive) | 98.1% | 99.8%
29 | Cc1cccc(/C=C/c2onc(C)c2[N+](=O)[O-])n1 | 99.9% (inactive) | 99.5% | 96.6% | 146% (inactive) | 137% | 147% | 100% (inactive) | 94.3% (inactive) | 87.4% (inactive) | 91.5% | 82.6%
30 | Cc1ccc(/C=C/C(=O)N2CC(C)CC(C)C2)o1 (stereo not drawn) | 103% (inactive) | 105% | 101% | 111% (inactive) | 107% | 113% | 116% (inactive) | 105% (inactive) | 106% (inactive) | 103% | 105%
31 | Cn1nnnc1N=N/C(=N/Nc1ccccc1)c1ccccc1 | 97.6% (inactive) | 96.1% | 97.3% | 110% (inactive) | 107% | 115% | 94.7% (inactive) | 89.5% (inactive) | 87.2% (inactive) | 88.4% | 85.8%
32 | COc1ccccc1OCC(=O)Sc1ccc(C)cc1 | 95.3% (inactive) | 96.7% | 92.3% | 113% (inactive) | 110% | 113% | 120% (inactive) | 99.3% (inactive) | 97.2% (inactive) | 99.3% | 93.8%
33 | COC(=O)c1ccccc1Sc1ncnc2onc(C)c12 | 101% (inactive) | 100% | 101% | 111% (inactive) | 106% | 112% | 120% (inactive) | 93.2% (inactive) | 108% (inactive) | 106% | 107%
